Assay outcomes deposited in PubChem by several laboratories.
Only some compounds are listed: those with a hit (about 1.8% of all), similar ones and a draw of the others.
Jurkat NFkB inh = lowers PMA/ionomycin-induced NF-kB signal in Jurkat cells | PMA/ionomycin-induced NF-kB luciferase reporter, luminescence | AID 435003 | inhibition, % at 4 µM | actives 0.53% (n = 330,000); in the data active means inhibition above about 50%
GalR3 antag = human GalR3 antagonism. O60755. HEK293 GalR3-CNG cAMP membrane potential fluorescence; galR3 body fused to GalR1 C-terminus. AID 651719. actives 0.44% (n = 360,000). inhibition, % at 3 µM;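 active means inhibition above the screen-wide average plus 3 SD, cut at about 13% in these data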;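 further: forskolin and galanin both at EC90 stimulate the cells; cAMP rise reported by CNG channel membrane potential dye signal; 0% = forskolin plus galanin with DMSO and 100% = forskolin alone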
Target sequence (O60755 1-299 limits assumed): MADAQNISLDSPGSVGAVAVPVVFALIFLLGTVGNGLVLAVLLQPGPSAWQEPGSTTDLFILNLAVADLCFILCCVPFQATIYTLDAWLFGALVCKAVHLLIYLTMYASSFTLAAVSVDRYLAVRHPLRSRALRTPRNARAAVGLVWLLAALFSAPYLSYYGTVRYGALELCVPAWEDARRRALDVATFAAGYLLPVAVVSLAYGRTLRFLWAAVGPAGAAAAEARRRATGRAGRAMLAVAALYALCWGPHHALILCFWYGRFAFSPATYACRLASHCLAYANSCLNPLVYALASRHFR
NR2E3 ag-1 = NR2E3 (human) agonism. Q9Y5X4. GST-NR2E3/biotin-RetCOR TR-FRET, 1536-well. AID 2300. inhibition of corepressor binding, % at 4.78 µM. actives 0.12% (n = 320,000);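 active means percent inhibition above the cutoff of mean plus 3 SD of all tested compounds, set per screening campaign, cut at about 20% in these data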;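 further: 0% = DMSO wells and 100% = biotin wells as full block of FRET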
Target sequence (Q9Y5X4 whole entry, looked up): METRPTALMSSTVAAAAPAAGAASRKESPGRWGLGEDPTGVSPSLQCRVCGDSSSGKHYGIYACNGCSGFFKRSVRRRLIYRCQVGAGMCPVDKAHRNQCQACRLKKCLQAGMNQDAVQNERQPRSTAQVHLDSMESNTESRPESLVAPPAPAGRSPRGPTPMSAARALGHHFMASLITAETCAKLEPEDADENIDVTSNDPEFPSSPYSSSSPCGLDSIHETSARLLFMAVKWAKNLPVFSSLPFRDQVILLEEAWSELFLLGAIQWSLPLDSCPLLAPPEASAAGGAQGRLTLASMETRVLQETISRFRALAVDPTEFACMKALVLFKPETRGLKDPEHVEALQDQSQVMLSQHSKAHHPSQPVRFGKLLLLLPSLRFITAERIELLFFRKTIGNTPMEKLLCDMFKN
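System: GST-NR2E3 and biotin-RetCOR proteins; probe or stimulus: 7 nM biotin-RetCOR; doses: compound at 4.8 µM, single dose; schedule: Compound–protein incubation for 5 h at 4 °C; detection: time-resolved FRET; read-out: percent inhibition; controls: biotin wells as high control, 0.6% DMSO wells as low control; format: 1536-well plates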
Gli-Sufu block = blocks Gli-Sufu signaling in a luciferase reporter. Sufu-KO-LIGHT fibroblasts, Gli luciferase reporter luminescence. inhibition, % at 5 µM. actives 0.74% (n = 340,000);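 active means inhibition above about 55%, limit read from the data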;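 further: 0% = DMSO-treated cells and 100% = wells with medium but no cells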
NR2E3 ag-2 = human photoreceptor-specific nuclear receptor agonism | AID 602229 | CHO-S Gal4-NCOR/VP16-NR2E3 two-hybrid, luciferase | inhibition of corepressor binding, % at 3.98 µM | actives 0.35% (n = 360,000);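 active means inhibition above the mean of all tested compounds plus 3 SD, cut at about 70% in these data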;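 further: 0% = DMSO with NR2E3 transfected cells and 100% = cells lacking NR2E3 construct; higher means lower luciferase signal from less NR2E3 corepressor binding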
697 NFkB inh = lowers PMA/ionomycin-induced NF-kB signal in 697 B cells; 697 B-cell NF-kB luciferase reporter, 16 h; inhibition, % at 4 µM; actives 0.33% (n = 330,000); AID 435022; in the data active means inhibition above about 35%
NR2E3 ag confirm = NR2E3 agonism confirmed in two-hybrid assay; shares compounds with NR2E3 ag-2; CHO-S mammalian two-hybrid NR2E3-NCOR, luciferase luminescence; inhibition, % at 3.98 µM; actives 51% (n = 2,300); AID 624378;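 active means average inhibition above a cutoff equal to the mean inhibition of all tested compounds plus one SD, cut at about 70% in these data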;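 further: 0% = DMSO in NR2E3 cells and 100% = DMSO in cells lacking NR2E3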
GAL4-VP16 luc = GAL4-VP16 reporter inhibition in NR2E3 agonist counterscreen | shares compounds with NR2E3 ag-2 | CHO-S GAL4-VP16 luciferase reporter, luminescence | inhibition, % at 3.98 µM | actives 29% (n = 2,300) | AID 624379;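 active means mean inhibition above a cutoff equal to the average over all tested compounds plus one standard deviation, cut at about 70% in these data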;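 further: luciferase from a UAS reporter driven by GAL4-VP16 transactivation; 0% = DMSO with VP16-transfected cells and 100% = DMSO with cells lacking VP16; higher means less reporter light so more repression of VP16 activity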
* = called active by the depositor; . = not tested or not shown.

SMILES	Jurkat NFkB inh	GalR3 antag	NR2E3 ag-1	Gli-Sufu block	NR2E3 ag-2	697 NFkB inh	NR2E3 ag confirm	GAL4-VP16 luc
Cc1ccc(NS(=O)(=O)c2ccc(C(=O)N3CCN(c4ncccn4)CC3)cc2)cc1	13.1	-5.5	-0.6	47.7	83.0*	-33.4	74.0*	57.1
COc1cc(NC(=O)CSc2ccc(-c3ccccn3)nn2)cc(OC)c1	6.6	-1.4	-0.9	21.1	-1.8	-8.3	.	.
Nc1cc(S(=O)(=O)Nc2ccc(Cl)cc2)ccc1N1CCOCC1	8.8	2.1	-0.7	39.8	54.7	-20.9	85.0*	64.1
COc1ccc(NS(=O)(=O)c2ccc(N3CCCC3)c(N)c2)cc1	-8.3	-12.3	-1.4	25.0	88.9*	-7.8	76.8*	71.7*
COc1ccc(NS(=O)(=O)c2ccc(-n3cnnn3)cc2)cc1OC	0.9	-1.6	-2.0	47.5	61.4	-16.1	-4.7	4.9
CCCCOCC1CN(CCCC)S(=O)(=O)c2c(Oc3ccc(SC)c(C)c3)cccc2O1 (stereo not drawn)	.	-3.5	.	.	.	.	.	.
CS(=O)(=O)c1cccc(OCCCN2CCC(C(O)(c3ccccc3)c3ccccc3)CC2)c1	.	-9.8	.	.	.	.	.	.
COc1cccc(NS(=O)(=O)c2ccc3c(c2)CCN3C(C)=O)c1	18.9	-12.7	-1.1	47.3	67.1	-29.9	61.8	59.4
O=[N+]([O-])c1ccc2c(c1)CCCO[C@]21O[C@H](CCO)C[C@H](O)[C@H]1O	.	-4.0	.	.	.	.	.	.
COc1cc2c(O)c3c(c(-c4ccc5c(c4)OCO5)c2cc1OC)C(=O)OC3	16.8	-0.5	2.1	.	81.7*	-5.5	99.4*	42.6
Cc1ccc(CNc2ncnc3cc(Cl)ccc23)cc1	15.4	-10.8	-3.4	3.1	87.4*	-4.6	90.3*	70.7*
NC(=O)c1c(N)[nH]c(C(=O)c2ccccc2)c1-c1ccc2c(c1)OCO2	.	-7.5	.	.	.	.	.	.
O=C(NC(NNc1ccc([N+](=O)[O-])cc1)(C(F)(F)F)C(F)(F)F)c1ccc(Cl)cc1	-11.1	-4.3	4.2	-3.5	47.7	-51.0	80.3*	84.9*
COc1ccc(CNS(=O)(=O)c2ccc3c(c2)CCN3C(=O)C2CCC2)cc1	2.8	-1.3	-1.6	2.5	50.6	9.3	27.0	42.6
CNc1snc(C)c1C(=O)OCC(=O)Nc1ccc(C)cc1F	-3.3	-5.5	.	11.2	48.0	-19.7	30.7	38.7
CCOC(=O)N[C@@H](Cc1cccnc1)C(=O)N1CCC[C@H]1C(=O)NC1CCCC1	.	-7.9	.	.	.	.	.	.
Cc1cc(-c2nc(C)c(-c3nnc(SCC(=O)Nc4cc(Cl)cc(Cl)c4)n3C)s2)no1	0.5	-1.8	2.4	0.5	-12.5	9.0	.	.
COc1ccccc1OCC(O)CN1CCN(C(=O)c2ccccc2)CC1 (stereo not drawn)	4.0	-11.8	2.8	3.2	-2.6	6.3	.	.
C[C@@H]1CN([C@@H](C)CO)C(=O)CCCn2nncc2CO[C@@H]1CN(C)C(=O)C1CC1	.	0.2	.	.	.	.	.	.
CC(NNC(=S)N1CCN(c2ccccn2)CC1)c1nccc2ccccc12 (stereo not drawn)	.	-4.0	.	93.0*	83.0*	.	5.1	14.3
CC(=O)N1CCc2cc(S(=O)(=O)Nc3cccc(C(F)(F)F)c3)ccc21	2.5	-10.6	-0.6	32.6	64.6	-34.7	62.6	38.1
COc1cc(/C=N/Nc2nc(C)cc(C)n2)ccc1OC(=O)c1ccco1	-4.9	-9.0	-4.5	-4.5	-16.7	13.4	.	.
C[C@@H]1CN([C@@H](C)CO)C(=O)CCCn2cc(nn2)CO[C@H]1CN(C)C(=O)Nc1cccc(Oc2ccccn2)c1	.	-4.5	.	.	.	.	.	.
C=CCN=C1NC(c2ccc(F)cc2)C(C(=O)OC)=C(C)N1C (stereo not drawn)	.	-1.3	.	.	.	.	.	.
CN1C(=O)CS(=O)c2ccc(C(=O)NCCC3=CCCCC3)cc21 (stereo not drawn)	-2.2	0.7	-0.2	13.2	47.6	-2.0	2.7	12.1
SMILES	Jurkat NFkB inh	GalR3 antag	NR2E3 ag-1	Gli-Sufu block	NR2E3 ag-2	697 NFkB inh	NR2E3 ag confirm	GAL4-VP16 luc
COc1cccc(CNC(=O)[C@H]2CCCN2C(=O)[C@H]2CCCN2C(=O)c2ccc(C)cc2)c1	.	-5.0	.	.	.	.	.	.
O=C(CCCN1C(=O)c2cccnc2C1=O)Nc1ccc(Br)cc1	4.1	-4.6	1.8	-26.7	-4.1	21.4	.	.
COc1ccc(CCNC(=O)C2CC3Cn4c(nc5cc6ccccc6cc54)C3N2C)cc1 (stereo not drawn)	12.8	-3.9	-3.3	25.6	53.4	-13.7	31.8	34.5
COc1ccc(OC)c2sc(N3CCc4ccccc4C3)nc12	1.6	3.3	2.6	-3.5	-41.4	5.4	.	.
O=C(N[C@H](C(=O)N1CCC[C@H]1C(=O)NC1CCCC1)C1CCCCC1)c1ccccn1	.	-7.5	.	.	.	.	.	.
COc1ccc(C(=O)Nc2cccc(OC)c2)cc1	-130.1	-3.0	-1.5	-66.0	-81.3	-98.9	.	.
COC(=O)Cc1nnn2c1[C@H](C)[C@@H](OC)c1ccccc1-2	.	-1.5	.	.	.	.	.	.
Clc1ccc(-c2noc(CSc3nnc(-c4ccncc4)n3-c3ccccc3)n2)cc1	32.0	-6.0	4.1	9.4	63.8	-24.6	61.5	30.6
CCN1CCN(CCNC(=O)c2ccc(/C=C3\Sc4ccccc4N(Cc4ccccc4F)C3=O)cc2)CC1	-9.8	7.4	1.0	5.8	47.9	6.1	-11.2	34.6
COc1cccc(NC(=O)C2CCC(CNC(=O)[C@@H]3Cc4ccccc4CN3)CC2)c1 (stereo partly drawn)	-20.5	-0.1	-0.4	3.6	-12.4	-8.8	.	.
CC1Sc2ccc(S(=O)(=O)N3CCC(C(=O)Nc4ccc(Cl)cc4)CC3)cc2NC1=O (stereo not drawn)	30.4	11.5	-2.4	69.2*	102.6*	-16.7	93.6*	74.8*
COc1ccc(CNC(=O)c2ccc(Cl)c(S(=O)(=O)N3CCOCC3)c2)cc1OC	21.6	.	0.9	19.9	56.4	-16.5	48.5	51.8
CCCCn1c(N)c(N(CC)C(=O)CCNC(=O)NC23CC4CC(CC(C4)C2)C3)c(=O)[nH]c1=O	2.6	5.1	1.7	0.2	-10.7	12.1	.	.
Cc1ccccc1NC(=O)c1cccc(S(=O)(=O)N2CCOCC2)c1	10.9	-10.4	4.8	28.9	-15.9	9.0	.	.
OC[C@@H]1CN(Cc2ccc(-c3ccccc3)cc2)C[C@H](n2cnc3c(NC4CCC4)ncnc32)O1	.	2.6	.	.	80.0*	.	91.2*	78.8*
CC(C)[C@H](NC(=O)c1cccs1)C(=O)N1CCC[C@H]1C(=O)NCc1ccccc1	.	-6.2	.	.	.	.	.	.
COCCNc1nnc(SC(C)C(=O)Nc2c(C)n(C)n(-c3ccccc3)c2=O)s1 (stereo not drawn)	15.2	5.9	3.4	-10.9	4.2	-2.6	.	.
CCN1CCN(Cc2ccc(NC(=O)c3ccc(C)c(NC(=O)c4ccno4)c3)cc2C(F)(F)F)CC1	18.7	5.2	1.8	30.6	36.5	7.6	55.3	14.9
